Laboratory results taken from ChEMBL document CHEMBL4261587 (Eur J Med Chem, 2018).

Legend:
[1] = biological target: Dual specificity tyrosine-phosphorylation-regulated kinase 1B (Homo sapiens, UniProt Q9Y463); experiment: Inhibition of recombinant full length human Dyrk1B expressed in Baculovirus expression system using KKISGRLSPIMTEQ as substrate in presence of ATP
[2] = Half life in human liver S9 fraction at 0.3 uM incubated up to 120 mins at 37 degC in presence of NADP+/UDPGA by LC-MS/MS analysis; format: ADME, subcellular
Method in brief: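 Phase I and phase II metabolic stability was tested in S9 fraction from human liver homogenate. Samples were taken at several time points, and the remaining parent compound was quantified by LC-MS/MS to give a metabolic half-life.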

[3] = Half life in Sprague-Dawley rat liver microsomes at 0.5 uM by LC-MS/MS analysis; format: ADME, microsome
[4] = test system: HeLa; experiment: Cytotoxicity against human HeLa cells after 5 days by MTT assay; format: functional, cell-based; details: 120 h
[5] = test system: HeLa; experiment: Cytotoxicity against human HeLa cells assessed as cell viability at 1 uM by XTT assay; format: functional; details: read-out: Activity
[6] = test system: HeLa; experiment: Cytotoxicity against human HeLa cells after 72 hrs by CellTiter-Blue assay; format: functional, cell-based
[7] = biological target: Cyclin-dependent kinase 5/CDK5 activator 1 (Homo sapiens) (UniProt Q00535+Q15078); experiment: Inhibition of recombinant human CDK5/p25 expressed in baculovirus expression system at 2 uM by Z'-LYTE assay
Chain of Cyclin-dependent kinase 5/CDK5 activator 1 (Homo sapiens) (Q00535 whole entry): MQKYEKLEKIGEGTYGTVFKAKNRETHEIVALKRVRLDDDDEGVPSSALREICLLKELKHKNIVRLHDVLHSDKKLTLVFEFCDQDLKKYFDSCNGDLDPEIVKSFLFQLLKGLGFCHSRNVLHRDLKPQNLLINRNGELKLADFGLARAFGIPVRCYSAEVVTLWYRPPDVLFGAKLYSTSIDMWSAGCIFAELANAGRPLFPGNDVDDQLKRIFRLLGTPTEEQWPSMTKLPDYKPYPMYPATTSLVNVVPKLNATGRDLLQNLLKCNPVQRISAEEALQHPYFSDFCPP
Chain of Cyclin-dependent kinase 5/CDK5 activator 1 (Homo sapiens) (Q15078 99-307 partner limits assumed): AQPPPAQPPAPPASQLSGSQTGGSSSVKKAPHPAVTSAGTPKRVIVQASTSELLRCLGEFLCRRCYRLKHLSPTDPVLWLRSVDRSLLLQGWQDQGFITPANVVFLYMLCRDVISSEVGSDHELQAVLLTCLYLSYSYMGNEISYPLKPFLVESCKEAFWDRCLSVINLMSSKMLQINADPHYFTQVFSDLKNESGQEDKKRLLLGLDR

[8] = biological target: T1, Dual specificity tyrosine-phosphorylation-regulated kinase 2 (Homo sapiens, UniProt Q92630); experiment: Inhibition of recombinant human Dyrk2 (unknown origin) at 2 uM by Lantha-screen assay
T1 sequence (Q92630 whole entry): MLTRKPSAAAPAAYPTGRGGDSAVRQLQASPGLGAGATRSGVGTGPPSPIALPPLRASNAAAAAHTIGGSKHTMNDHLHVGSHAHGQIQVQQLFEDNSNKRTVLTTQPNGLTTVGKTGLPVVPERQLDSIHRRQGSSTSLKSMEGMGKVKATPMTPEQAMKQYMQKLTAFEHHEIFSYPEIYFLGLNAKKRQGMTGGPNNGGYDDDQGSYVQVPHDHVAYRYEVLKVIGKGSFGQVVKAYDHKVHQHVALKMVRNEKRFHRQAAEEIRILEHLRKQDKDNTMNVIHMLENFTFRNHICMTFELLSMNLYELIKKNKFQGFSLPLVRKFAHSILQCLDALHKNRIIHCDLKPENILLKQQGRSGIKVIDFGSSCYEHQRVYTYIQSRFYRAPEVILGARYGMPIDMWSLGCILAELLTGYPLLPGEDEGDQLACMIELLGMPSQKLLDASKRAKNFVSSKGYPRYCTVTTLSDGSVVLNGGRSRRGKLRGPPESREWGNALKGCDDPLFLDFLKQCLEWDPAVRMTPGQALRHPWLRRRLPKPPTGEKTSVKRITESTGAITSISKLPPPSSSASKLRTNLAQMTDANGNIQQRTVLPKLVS

[9] = biological target: BDNF/NT-3 growth factors receptor (Homo sapiens) (UniProt Q16620); experiment: Inhibition of recombinant human TRKB expressed in Baculovirus expression system at 2 uM by Z'-LYTE assay
Chain of BDNF/NT-3 growth factors receptor (Homo sapiens) (Q16620 32-822 limits assumed): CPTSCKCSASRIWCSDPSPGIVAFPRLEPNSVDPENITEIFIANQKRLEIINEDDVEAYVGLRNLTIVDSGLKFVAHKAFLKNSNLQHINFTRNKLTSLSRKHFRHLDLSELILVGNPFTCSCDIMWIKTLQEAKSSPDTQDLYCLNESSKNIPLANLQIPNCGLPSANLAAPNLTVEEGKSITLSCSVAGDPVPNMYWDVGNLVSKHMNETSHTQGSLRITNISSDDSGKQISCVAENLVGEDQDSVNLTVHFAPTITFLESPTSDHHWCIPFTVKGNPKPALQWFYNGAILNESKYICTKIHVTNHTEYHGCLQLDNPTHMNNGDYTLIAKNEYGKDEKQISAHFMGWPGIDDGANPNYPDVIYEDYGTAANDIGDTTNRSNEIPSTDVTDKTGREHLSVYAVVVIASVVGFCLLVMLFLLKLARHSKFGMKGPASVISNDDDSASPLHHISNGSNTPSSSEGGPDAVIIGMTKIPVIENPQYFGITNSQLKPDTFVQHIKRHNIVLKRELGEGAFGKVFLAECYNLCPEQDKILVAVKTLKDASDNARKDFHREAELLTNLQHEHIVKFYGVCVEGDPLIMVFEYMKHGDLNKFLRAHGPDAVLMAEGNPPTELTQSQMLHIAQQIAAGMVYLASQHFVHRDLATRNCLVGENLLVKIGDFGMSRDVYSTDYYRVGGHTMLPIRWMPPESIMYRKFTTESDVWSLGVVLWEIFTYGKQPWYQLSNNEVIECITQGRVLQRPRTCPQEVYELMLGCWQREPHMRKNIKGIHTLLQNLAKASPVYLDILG

[10] = biological target: Casein kinase I isoform delta (Homo sapiens) (UniProt P48730); experiment: Inhibition of recombinant human CK1delta expressed in Baculovirus expression system at 2 uM by Z'-LYTE assay
[11] = biological target: Homeodomain-interacting protein kinase 1 (Homo sapiens) (UniProt Q86Z02); experiment: Inhibition of recombinant human HIPK1 expressed in Baculovirus expression system at 2 uM by Z'-LYTE assay
Chain of Homeodomain-interacting protein kinase 1 (Homo sapiens) (Q86Z02 whole entry, looked up): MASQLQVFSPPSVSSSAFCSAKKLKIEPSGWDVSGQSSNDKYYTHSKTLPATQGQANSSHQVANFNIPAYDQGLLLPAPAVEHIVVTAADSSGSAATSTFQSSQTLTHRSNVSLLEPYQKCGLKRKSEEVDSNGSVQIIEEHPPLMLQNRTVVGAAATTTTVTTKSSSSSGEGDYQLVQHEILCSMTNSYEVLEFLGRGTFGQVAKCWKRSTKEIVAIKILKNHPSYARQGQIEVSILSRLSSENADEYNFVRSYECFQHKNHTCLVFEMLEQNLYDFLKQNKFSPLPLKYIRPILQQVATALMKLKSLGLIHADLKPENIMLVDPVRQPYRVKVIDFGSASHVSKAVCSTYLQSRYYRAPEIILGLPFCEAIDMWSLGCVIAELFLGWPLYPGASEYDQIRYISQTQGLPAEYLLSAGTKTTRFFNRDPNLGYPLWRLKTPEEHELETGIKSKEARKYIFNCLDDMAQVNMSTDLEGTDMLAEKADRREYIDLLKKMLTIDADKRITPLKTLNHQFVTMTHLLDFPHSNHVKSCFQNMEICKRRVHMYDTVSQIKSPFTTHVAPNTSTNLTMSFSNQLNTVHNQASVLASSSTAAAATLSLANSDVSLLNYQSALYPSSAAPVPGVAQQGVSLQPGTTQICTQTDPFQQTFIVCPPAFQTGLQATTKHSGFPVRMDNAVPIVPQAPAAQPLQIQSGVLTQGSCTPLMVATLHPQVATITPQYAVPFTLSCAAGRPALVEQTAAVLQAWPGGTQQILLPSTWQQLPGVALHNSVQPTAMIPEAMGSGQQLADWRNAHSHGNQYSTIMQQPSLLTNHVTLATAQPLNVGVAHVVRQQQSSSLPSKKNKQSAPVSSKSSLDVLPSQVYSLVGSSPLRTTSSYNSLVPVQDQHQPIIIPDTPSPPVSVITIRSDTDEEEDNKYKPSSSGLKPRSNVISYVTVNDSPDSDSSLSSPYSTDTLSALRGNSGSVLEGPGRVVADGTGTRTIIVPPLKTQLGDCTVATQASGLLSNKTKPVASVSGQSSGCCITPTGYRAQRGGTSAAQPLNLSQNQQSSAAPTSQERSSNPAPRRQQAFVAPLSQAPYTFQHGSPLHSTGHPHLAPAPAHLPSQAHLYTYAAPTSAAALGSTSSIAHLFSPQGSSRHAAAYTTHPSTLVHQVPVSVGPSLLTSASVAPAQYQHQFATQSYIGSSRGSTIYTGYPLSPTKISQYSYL

[12] = biological target: Dual specificity protein kinase CLK2 (Homo sapiens) (UniProt P49760); experiment: Inhibition of recombinant human Clk2 expressed in Baculovirus expression system at 2 uM by Z'-LYTE assay
[13] = test system: HeLa; experiment: Cytotoxicity against human HeLa cells assessed as cell viability at 10 uM by XTT assay; format: functional; details: read-out: Activity
[14] = biological target: SRSF protein kinase 1 (Homo sapiens) (UniProt Q96SB4); experiment: Inhibition of recombinant human SRPK1 expressed in Baculovirus expression system at 2 uM by Z'-LYTE assay
Chain of SRSF protein kinase 1 (Homo sapiens) (Q96SB4 whole entry): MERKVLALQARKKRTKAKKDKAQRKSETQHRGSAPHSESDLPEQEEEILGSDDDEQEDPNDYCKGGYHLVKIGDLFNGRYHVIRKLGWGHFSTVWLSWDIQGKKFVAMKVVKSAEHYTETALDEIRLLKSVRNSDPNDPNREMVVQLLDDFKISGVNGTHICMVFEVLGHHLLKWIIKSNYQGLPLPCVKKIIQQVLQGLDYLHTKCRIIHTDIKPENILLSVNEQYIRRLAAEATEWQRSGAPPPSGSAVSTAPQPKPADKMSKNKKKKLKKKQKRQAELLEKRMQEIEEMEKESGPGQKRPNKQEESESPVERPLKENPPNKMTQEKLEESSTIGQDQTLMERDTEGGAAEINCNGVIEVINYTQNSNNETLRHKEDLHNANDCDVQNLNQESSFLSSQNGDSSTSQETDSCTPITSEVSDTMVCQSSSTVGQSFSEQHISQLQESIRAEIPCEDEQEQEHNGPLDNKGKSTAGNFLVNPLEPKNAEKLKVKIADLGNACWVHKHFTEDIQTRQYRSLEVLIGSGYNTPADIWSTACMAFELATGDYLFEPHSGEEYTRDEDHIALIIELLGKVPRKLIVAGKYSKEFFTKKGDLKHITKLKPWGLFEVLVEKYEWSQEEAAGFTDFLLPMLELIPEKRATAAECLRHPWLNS

[15] = biological target: T2, Dual specificity tyrosine-phosphorylation-regulated kinase 1A (Homo sapiens, UniProt Q13627); experiment: Inhibition of Dyrk1A in human HeLa cells transfected with GFP-SF3b1-NT assessed as decrease in SF3B1 phosphorylation at Thr434 after 18 hrs by Western blot analysis; format: cell-based
Method in brief: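 HeLa cells were transiently transfected with a GFP-SF3b1 expression vector, then treated with compound. Read-out was phosphorylation of SF3b1 at Thr434, which serves as a marker of endogenous Dyrk1A activity in the cell.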

[16] = biological target: Serine/threonine-protein kinase pim-1 (Homo sapiens) (UniProt P11309); experiment: Inhibition of recombinant human PIM1 expressed in Baculovirus expression system at 2 uM by Z'-LYTE assay
[17] = biological target: Myosin light chain kinase 2, skeletal/cardiac muscle (Homo sapiens) (UniProt Q9H1R3); experiment: Inhibition of recombinant human MLCK2 expressed in Baculovirus expression system at 2 uM by Lantha-screen assay
Chain of Myosin light chain kinase 2, skeletal/cardiac muscle (Homo sapiens) (Q9H1R3 whole entry): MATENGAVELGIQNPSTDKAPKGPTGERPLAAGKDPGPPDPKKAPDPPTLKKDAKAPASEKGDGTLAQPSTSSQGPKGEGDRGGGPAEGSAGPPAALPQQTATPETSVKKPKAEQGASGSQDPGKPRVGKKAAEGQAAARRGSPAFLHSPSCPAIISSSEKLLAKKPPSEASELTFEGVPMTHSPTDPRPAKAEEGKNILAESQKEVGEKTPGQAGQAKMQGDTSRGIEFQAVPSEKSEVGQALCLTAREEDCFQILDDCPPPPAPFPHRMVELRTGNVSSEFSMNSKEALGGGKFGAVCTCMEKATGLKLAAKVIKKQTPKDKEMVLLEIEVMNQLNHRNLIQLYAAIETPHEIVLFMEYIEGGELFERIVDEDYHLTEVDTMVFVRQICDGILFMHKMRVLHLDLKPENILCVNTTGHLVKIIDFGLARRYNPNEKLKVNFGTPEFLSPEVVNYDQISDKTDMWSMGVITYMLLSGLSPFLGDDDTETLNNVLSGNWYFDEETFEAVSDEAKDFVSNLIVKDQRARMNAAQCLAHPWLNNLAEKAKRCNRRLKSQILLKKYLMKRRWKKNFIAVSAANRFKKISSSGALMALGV

[18] = biological target: T3, Serine/threonine-protein kinase haspin (Homo sapiens, UniProt Q8TF76); experiment: Inhibition of recombinant human Haspin expressed in Baculovirus expression system by Adapta assay
T3 sequence (Q8TF76 whole entry): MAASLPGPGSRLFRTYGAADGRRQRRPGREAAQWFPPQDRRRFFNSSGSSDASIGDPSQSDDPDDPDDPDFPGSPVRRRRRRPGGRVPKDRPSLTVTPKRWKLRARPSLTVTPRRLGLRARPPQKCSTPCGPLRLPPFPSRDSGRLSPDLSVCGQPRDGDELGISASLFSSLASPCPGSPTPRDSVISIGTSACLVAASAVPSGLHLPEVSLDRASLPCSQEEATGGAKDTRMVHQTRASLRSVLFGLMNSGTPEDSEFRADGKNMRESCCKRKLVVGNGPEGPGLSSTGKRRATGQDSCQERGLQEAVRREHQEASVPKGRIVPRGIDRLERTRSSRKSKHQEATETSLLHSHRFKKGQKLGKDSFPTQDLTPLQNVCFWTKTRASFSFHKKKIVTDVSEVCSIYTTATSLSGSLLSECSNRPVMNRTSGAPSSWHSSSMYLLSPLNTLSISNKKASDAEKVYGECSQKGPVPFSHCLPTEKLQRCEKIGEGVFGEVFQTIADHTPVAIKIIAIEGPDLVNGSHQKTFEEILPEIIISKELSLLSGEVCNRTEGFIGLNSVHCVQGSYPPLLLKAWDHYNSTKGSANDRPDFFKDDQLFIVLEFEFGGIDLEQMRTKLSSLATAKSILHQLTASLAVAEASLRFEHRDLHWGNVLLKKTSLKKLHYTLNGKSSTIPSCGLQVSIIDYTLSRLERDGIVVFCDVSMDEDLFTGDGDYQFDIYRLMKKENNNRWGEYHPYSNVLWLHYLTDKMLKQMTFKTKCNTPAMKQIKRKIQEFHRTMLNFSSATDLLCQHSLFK

[19] = biological target: T2, Dual specificity tyrosine-phosphorylation-regulated kinase 1A; experiment: Inhibition of recombinant human Dyrk1A expressed in Baculovirus expression system at 2 uM by Z'-LYTE assay
[20] = test system: HeLa; experiment: Cytotoxicity against human HeLa cells assessed as cell viability at 3 uM by XTT assay; format: functional; details: read-out: Activity
[21] = biological target: T2, Dual specificity tyrosine-phosphorylation-regulated kinase 1A; experiment: Inhibition of recombinant full length human Dyrk1A expressed in Baculovirus expression system using KKISGRLSPIMTEQ as substrate in presence of ATP
[22] = biological target: Dual specificity protein kinase CLK1 (Homo sapiens, UniProt P49759); experiment: Inhibition of recombinant human Clk1 expressed in Escherichia coli at 2 uM by Z'-LYTE assay
Chain of Dual specificity protein kinase CLK1 (P49759 whole entry): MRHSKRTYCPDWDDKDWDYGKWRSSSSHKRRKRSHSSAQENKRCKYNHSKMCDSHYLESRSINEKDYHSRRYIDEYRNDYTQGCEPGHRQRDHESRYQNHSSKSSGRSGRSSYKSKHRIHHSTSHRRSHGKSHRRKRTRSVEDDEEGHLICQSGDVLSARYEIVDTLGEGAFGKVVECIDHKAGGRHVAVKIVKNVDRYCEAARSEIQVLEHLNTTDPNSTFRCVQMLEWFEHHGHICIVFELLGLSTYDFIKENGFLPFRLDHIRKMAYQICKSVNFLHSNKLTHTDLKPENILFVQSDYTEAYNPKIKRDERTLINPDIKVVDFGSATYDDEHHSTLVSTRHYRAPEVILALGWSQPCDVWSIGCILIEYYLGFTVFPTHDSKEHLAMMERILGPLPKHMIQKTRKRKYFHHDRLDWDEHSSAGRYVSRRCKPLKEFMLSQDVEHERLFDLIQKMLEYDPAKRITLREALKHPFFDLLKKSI

[23] = biological target: T4, Serine/threonine-protein kinase haspin (Homo sapiens) (UniProt Q8TF76); experiment: Inhibition of recombinant human Haspin expressed in Baculovirus expression system at 2 uM by Adapta assay
T4 sequence (whole entry): T3 sequence (Q8TF76 whole entry)

[24] = biological target: T5, Serine/threonine-protein kinase 17A (Homo sapiens) (UniProt Q9UEE5); experiment: Inhibition of recombinant human STK17A expressed in Baculovirus expression system at 2 uM by Lantha-Screen assay
T5 sequence (whole entry): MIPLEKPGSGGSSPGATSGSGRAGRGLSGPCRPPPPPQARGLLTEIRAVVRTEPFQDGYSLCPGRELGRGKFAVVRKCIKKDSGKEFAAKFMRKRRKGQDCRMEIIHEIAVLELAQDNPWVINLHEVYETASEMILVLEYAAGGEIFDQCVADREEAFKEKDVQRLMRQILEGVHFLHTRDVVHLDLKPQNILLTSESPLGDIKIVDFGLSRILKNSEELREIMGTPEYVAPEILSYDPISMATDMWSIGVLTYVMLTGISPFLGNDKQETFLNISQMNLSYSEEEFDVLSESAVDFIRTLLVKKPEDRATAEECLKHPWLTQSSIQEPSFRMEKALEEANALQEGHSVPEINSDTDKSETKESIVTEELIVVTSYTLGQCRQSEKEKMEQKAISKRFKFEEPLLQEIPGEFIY

[25] = biological target: T2, Dual specificity tyrosine-phosphorylation-regulated kinase 1A; experiment: Inhibition of recombinant human Dyrk1A expressed in Baculovirus expression system by Z'-LYTE assay

Chain of Dual specificity tyrosine-phosphorylation-regulated kinase 1B (Q9Y463 whole entry): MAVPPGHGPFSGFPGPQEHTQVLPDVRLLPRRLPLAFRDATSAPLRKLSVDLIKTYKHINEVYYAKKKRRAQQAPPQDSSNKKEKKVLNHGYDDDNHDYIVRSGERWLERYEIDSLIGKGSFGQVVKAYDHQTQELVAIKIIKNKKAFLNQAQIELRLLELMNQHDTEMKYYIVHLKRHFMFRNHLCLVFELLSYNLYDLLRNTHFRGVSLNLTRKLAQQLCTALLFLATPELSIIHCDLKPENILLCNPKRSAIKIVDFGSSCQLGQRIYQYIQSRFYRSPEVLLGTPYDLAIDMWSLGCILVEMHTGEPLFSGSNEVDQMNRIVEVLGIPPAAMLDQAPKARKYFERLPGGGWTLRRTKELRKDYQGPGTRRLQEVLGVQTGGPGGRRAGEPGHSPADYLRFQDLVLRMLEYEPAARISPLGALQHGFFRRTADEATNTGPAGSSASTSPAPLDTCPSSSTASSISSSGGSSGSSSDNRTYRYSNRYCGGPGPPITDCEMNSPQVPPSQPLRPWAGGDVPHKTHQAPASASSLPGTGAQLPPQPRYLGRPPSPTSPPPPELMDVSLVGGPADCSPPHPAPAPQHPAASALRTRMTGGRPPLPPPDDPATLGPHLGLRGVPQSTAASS

Nc1ccc(-c2cc(-c3cccnc3)cs2)cn1
IC50 [1]: 251 nM

C[C@]12CC[C@H]3[C@@H](CCC4=CC(=O)CC[C@@]43C)[C@@H]1CC[C@@H]2O [TESTOSTERONE]
half-life at 0.3 µM [2]: 0.142 h

Nc1cncc(-c2cc(-c3cccnc3)cs2)c1
IC50 [1]: 154 nM

c1cncc(-c2cc(-c3cncs3)cs2)c1
half-life at 0.5 µM [3]: 0.45 h

COc1ccc2c(c1)[nH]c1c(C)nccc12 [HARMINE]
IC50 [4]: 8000 nM

CN[C@@H]1C[C@H]2O[C@@](C)([C@@H]1OC)n1c3ccccc3c3c4c(c5c6ccccc6n2c5c31)C(=O)NC4 [STAUROSPORINE]
viability at 1 µM [5]: 33%

Nc1cncc(-c2csc(-c3cccnc3)c2)c1
IC50 [1]: 130 nM

O=C(Nc1cncc(-c2cc(-c3cccnc3)cs2)c1)c1c(F)cc(F)cc1F
IC50 [1]: 298 nM
half-life at 0.3 µM [2]: 2.05 h

Oc1ccc(-c2nc3ccc4[nH]ncc4c3c3c2CCCC3)c(F)c1
IC50 [6]: 4800 nM

O=C(Cc1ccc(F)cc1)Nc1cncc(-c2cc(-c3cccnc3)cs2)c1
inhibition [7]: 0%
inhibition at 2 µM [8]: 40%
inhibition [9]: 10%
viability at 1 µM [5]: 99%
inhibition [10]: 4%
inhibition [11]: 0%
inhibition [12]: 19%
IC50 [1]: 383 nM
viability at 10 µM [13]: 88%
inhibition [14]: 2%
IC50 [15]: 79 nM
inhibition [16]: 8%
inhibition [17]: 9.8%
IC50 [18]: 36 nM
inhibition [19]: 87%
viability at 3 µM [20]: 97%
IC50 [21]: 14.3 nM
half-life at 0.3 µM [2]: 1.97 h
inhibition at 2 µM [22]: 40%
inhibition [23]: 95%
inhibition [24]: 60%
IC50 [25]: 14.3 nM

O=C(Cc1ccccc1)Nc1cncc(-c2cc(-c3cccnc3)cs2)c1
IC50 [1]: 326 nM
